# Experimental data: ChEMBL document CHEMBL2311344, “Development of an in vivo active, dual EP1 and EP3 selective antagonist based on a novel acyl sulfonamide bioisostere” (Bioorg Med Chem Lett, 2013)
# The source made the active and inactive calls. The rule behind the calls is not given here.
# Key:
# [1] = target: T1, Prostaglandin E2 receptor EP3 subtype (Mus musculus, UniProt P30557); assay: Antagonist activity at mouse EP3 receptor
# T1 sequence (P30557 whole entry): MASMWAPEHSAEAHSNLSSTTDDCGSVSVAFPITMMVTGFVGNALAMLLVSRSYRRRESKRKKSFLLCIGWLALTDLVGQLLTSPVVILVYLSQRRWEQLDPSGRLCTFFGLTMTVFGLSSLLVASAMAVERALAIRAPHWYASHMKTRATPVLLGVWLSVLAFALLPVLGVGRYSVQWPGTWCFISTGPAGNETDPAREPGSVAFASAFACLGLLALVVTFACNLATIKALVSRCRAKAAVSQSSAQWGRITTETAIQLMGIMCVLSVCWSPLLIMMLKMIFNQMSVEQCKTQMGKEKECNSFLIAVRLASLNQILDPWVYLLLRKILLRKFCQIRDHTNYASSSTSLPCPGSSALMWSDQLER
# Method in brief: (§1)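 Affinity at mouse EP2, EP3 and EP4 is given as pKI. Signalling through mouse TP is given as pIC50. Mean ± SEM of at least three independent experiments, each run in triplicate.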
# [2] = target: Prostaglandin E2 receptor EP4 subtype (Mus musculus, UniProt P32240); assay: Antagonist activity at mouse EP4 receptor; method in brief: as §1
# Chain of Prostaglandin E2 receptor EP4 subtype (P32240 whole entry): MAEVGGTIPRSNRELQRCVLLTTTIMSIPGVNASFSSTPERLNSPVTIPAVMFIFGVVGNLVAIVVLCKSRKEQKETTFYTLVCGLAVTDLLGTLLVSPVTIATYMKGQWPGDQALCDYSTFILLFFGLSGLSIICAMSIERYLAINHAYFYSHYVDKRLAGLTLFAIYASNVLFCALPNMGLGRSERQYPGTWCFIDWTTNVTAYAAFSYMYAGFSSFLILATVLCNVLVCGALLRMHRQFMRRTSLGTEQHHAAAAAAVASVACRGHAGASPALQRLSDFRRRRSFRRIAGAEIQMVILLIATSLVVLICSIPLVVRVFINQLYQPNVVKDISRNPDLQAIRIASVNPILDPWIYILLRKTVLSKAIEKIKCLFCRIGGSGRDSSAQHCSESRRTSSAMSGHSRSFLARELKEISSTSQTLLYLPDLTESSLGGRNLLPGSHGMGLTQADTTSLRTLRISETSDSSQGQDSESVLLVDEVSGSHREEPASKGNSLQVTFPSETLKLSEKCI
# [3] = target: Prostaglandin E2 receptor EP2 subtype (Mus musculus, UniProt Q62053); assay: Antagonist activity at mouse EP2 receptor; method in brief: as §1
# Chain of Prostaglandin E2 receptor EP2 subtype (Q62053 whole entry): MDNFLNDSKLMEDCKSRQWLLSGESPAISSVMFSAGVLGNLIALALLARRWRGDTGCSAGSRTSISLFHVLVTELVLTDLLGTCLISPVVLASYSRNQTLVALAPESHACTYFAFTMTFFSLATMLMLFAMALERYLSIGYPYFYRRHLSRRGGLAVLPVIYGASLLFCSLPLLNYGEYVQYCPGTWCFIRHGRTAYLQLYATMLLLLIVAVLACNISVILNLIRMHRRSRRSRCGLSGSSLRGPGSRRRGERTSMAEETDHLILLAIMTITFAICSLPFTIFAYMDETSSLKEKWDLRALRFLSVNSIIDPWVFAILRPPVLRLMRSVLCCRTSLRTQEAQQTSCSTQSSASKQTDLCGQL
# Thromboxane A2 receptor = target: T2, Thromboxane A2 receptor (Mus musculus, UniProt P30987); assay: Antagonist activity at mouse TP receptor; method in brief: as §1
# T2 sequence (P30987 whole entry): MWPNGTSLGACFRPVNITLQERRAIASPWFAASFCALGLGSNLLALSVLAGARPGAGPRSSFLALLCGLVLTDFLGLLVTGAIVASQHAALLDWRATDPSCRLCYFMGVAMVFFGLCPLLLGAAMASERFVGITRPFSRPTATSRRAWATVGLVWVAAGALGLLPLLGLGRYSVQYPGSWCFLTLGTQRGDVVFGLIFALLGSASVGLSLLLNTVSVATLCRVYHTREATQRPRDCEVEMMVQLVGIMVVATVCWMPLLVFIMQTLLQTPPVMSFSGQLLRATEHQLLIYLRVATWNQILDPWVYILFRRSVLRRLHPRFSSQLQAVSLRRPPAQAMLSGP
# [4] = target: T3, Prostaglandin E2 receptor EP1 subtype (Mus musculus, UniProt P35375); assay: Antagonist activity at mouse EP1 receptor expressed in CHOK1 cells assessed as inhibition of 17PTPGE2-induced calcium influx; assay type: functional, cell-based, CHO-K1
# T3 sequence (P35375 whole entry): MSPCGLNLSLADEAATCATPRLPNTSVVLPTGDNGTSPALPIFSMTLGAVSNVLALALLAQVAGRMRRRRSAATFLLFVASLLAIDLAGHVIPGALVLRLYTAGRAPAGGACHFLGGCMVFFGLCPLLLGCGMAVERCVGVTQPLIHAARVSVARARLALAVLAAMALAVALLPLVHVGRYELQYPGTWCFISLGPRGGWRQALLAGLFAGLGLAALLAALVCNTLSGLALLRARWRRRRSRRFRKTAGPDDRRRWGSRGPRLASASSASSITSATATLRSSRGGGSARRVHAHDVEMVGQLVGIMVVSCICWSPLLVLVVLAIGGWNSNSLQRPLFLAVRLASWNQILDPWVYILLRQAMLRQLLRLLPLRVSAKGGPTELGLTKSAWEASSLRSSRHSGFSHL
# Method in brief: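 CHOk1 cells expressing mouse EP1 were treated with six antagonist concentrations, then challenged with a concentration range of the EP1 agonist 17-phenyl-ω-trinor PGE2. pKD/KD came from transformed Schild regression of the concentration-response curves. Mean ± SEM of at least two independent experiments, each in duplicate.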
# [5] = target: T4, Prostaglandin E2 receptor EP1 subtype (Mus musculus) (UniProt P35375); assay: Antagonist activity at mouse EP1 receptor expressed in CHOK1 cells assessed as inhibition of 17PTPGE2-induced calcium influx at >100 uM; assay type: functional, cell-based; settings: CHO-K1
# T4 sequence (whole entry): T3 sequence (P35375 whole entry)
# [6] = Volume of distribution at steady state in mouse at 1 mg/kg, iv; assay type: ADME, organism-based; design: dose 1 mg/kg, route intravenous; settings: in vivo, read-out: Vdss
# Method in brief: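 Mouse plasma pharmacokinetics after a single intravenous 1 mg/kg dose. Systemic plasma clearance and volume of distribution predicted at steady state were derived from the IV data. A separate oral arm at 10 mg/kg was used for bioavailability.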
# [7] = Plasma clearance in mouse at 1 mg/kg, iv; assay type: ADME, organism-based; design: dose 1 mg/kg, route intravenous
# Method in brief: (§2)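 Mice were dosed IV at 1 mg/kg or orally at 10 mg/kg. From plasma, the following were derived: systemic plasma clearance, Vss, t1/2 and oral bioavailability (%F).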
# Plasma = assay: Fraction unbound in mouse plasma; assay type: ADME, cell-free
# [8] = Oral bioavailability in mouse at 10 mg/kg; assay type: ADME, organism-based; settings: in vivo; method in brief: as §2
# [9] = Half life in mouse at 1 mg/kg, iv; assay type: ADME, organism-based; design: dose 1 mg/kg, route intravenous; settings: in vivo
# Method in brief: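 Single intravenous dose of 1 mg/kg given to mice. Half-life was derived from systemic plasma levels. Plasma clearance (CLp) and steady-state volume of distribution (Vss) came from the same study. A separate 10 mg/kg oral arm was run for bioavailability.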
# [10] = Drug metabolism in mouse liver microsomes assessed as cytochrome P450-mediated methylene linker oxidation; assay type: ADME, Microsome
# [11] = Drug metabolism in mouse liver microsomes assessed as esterase-mediated sulfonamide hydrolysis; assay type: ADME, Microsome
# Mus musculus [12] = assay: Cmax in mouse at 5 mg/kg, sc; assay type: ADME, organism-based; design: dose 5 mg/kg, route subcutaneous; settings: in vivo
# Method in brief: (§3)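 Subcutaneous dose of 5 mg/kg in mice (n = 3). Plasma sampled intermittently to build a concentration-time profile. Cmax, tmax and AUC were taken from that profile.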
# Mus musculus [13] = assay: Antihypertensive activity in mouse assessed as sulprostone-induced mean arterial pressure at 5 mg/kg, sc administered 2 hr prior to sulprostone-challenge (reference value: 53.3 +/- 2.3 mmHg); assay type: functional, Artery; settings: route subcutaneous
# Method in brief: (§4)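 Mice were anesthetized, with the left common carotid artery and right jugular vein cannulated. Arterial pressure was recorded directly via the carotid catheter. Test agent or vehicle was given 5 mg/kg sc. After 2 h, an IV bolus went through the jugular catheter: 20 μg/kg 17-phenyl-ω-trinor PGE2 (EP1) or 10 μg/kg sulprostone (EP3). Read-out was change in MAP. n = 3 per group; two-tailed Student's t test.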
# Mus musculus [14] = assay: AUC in mouse at 5 mg/kg, sc; assay type: ADME, organism-based, Plasma; design: dose 5 mg/kg, route subcutaneous; settings: in vivo; method in brief: as §3
# Mus musculus [15] = assay: Tmax in mouse at 5 mg/kg, sc; assay type: ADME, organism-based; design: dose 5 mg/kg, route subcutaneous; settings: in vivo; method in brief: as §3
# [16] = Drug metabolism in mouse liver microsomes assessed as cytochrome P450-mediated benzylic oxidation; assay type: ADME, Microsome
# Mus musculus [17] = assay: Antihypertensive activity in mouse assessed as 17PTPGE2-induced mean arterial pressure at 5 mg/kg, sc administered 2 hr prior to 17PTPGE2-challenge (reference value: 50.3 +/- 5.5 mmHg); assay type: functional, Artery; settings: route subcutaneous; method in brief: as §4
# Mus musculus [18] = assay: Antihypertensive activity in mouse assessed as effect on phenylephrine-induced vasopressor activity at 5 mg/kg, sc administered 2 hrs prior to phenylephrine-challenge; assay type: functional, organism-based; design: dose 5 mg/kg
# Method in brief: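 In the same anesthetized, carotid/jugular-cannulated mouse preparation, phenylephrine 10 μg/kg was given as an IV bolus 2 h after 5 mg/kg sc pretreatment. The change in arterial pressure served as the non-EP vasoconstriction control.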
# [19] = Drug metabolism in mouse liver microsomes assessed as esterase-mediated hydrolysis; assay type: ADME, Microsome
# [20] = Drug metabolism in mouse liver microsomes assessed as cytochrome P450-mediated oxidation; assay type: ADME, Microsome
Structure (SMILES),Ki [1],Ki [2],Ki [3],pIC50 (Thromboxane A2 receptor),Kd ([4]; read-out: Kd),further results
Cc1ccc(S(=O)(=O)NC(=O)c2cccc(Cc3cc(Cl)ccc3OCc3ccc(Cl)cc3F)n2)cc1,> 1 µM,> 1 µM,> 1 µM,< 6,0.214 µM,–
O=C(NS(=O)(=O)c1cc(Cl)ccc1Cl)c1cccc(Cc2cc(Cl)ccc2OCc2ccc(Cl)cc2F)n1,0.204 µM,> 1 µM,> 1 µM,< 6,0.0537 µM,Kd ([4]; read-out: pKd (converted)): 0.0562 µM
CC(C)(C)NC(=O)c1cccc(Cc2cc(Cl)ccc2OCc2ccc(Cl)cc2F)n1,> 1 µM,> 1 µM,> 1 µM,< 6,4.36 µM,–
CCC(C)NC(=O)c1cccc(Cc2cc(Cl)ccc2OCc2ccc(Cl)cc2F)n1 (stereo not drawn),> 1 µM,> 1 µM,> 1 µM,< 6,1.38 µM,–
O=C(NCC1CC1)c1cccc(Cc2cc(Cl)ccc2OCc2ccc(Cl)cc2F)n1,> 1 µM,> 1 µM,> 1 µM,< 6,0.549 µM,–
CCCS(=O)(=O)NC(=O)c1cccc(Cc2cc(Cl)ccc2OCc2ccc(Cl)cc2F)n1,> 1 µM,> 1 µM,> 1 µM,< 6,–,Activity [5]: inactive
O=C(NS(=O)(=O)c1ccc(Cl)c(Cl)c1)c1cccc(Cc2cc(Cl)ccc2OCc2ccc(Cl)cc2F)n1,0.0661 µM,> 1 µM,> 1 µM,< 6,0.214 µM,–
O=C(O)c1cccc(Cc2cc(Cl)ccc2OCc2ccc(Cl)cc2F)n1,> 1 µM,> 1 µM,1.74 µM,–,0.0479 µM,Vd [6]: 0.9 L/kg; clearance [7]: 59.2 mL/min/kg; Fu (Plasma): 0.005; bioavailability [8]: 13.8%; half-life [9]: 1.08 h
O=C(NC1CC2CCC1C2)c1cccc(Cc2cc(Cl)ccc2OCc2ccc(Cl)cc2F)n1 (stereo not drawn),> 1 µM,> 1 µM,> 1 µM,< 6,2.19 µM,–
CCN(CC)C(=O)c1cccc(Cc2cc(Cl)ccc2OCc2ccc(Cl)cc2F)n1,> 1 µM,> 1 µM,> 1 µM,< 6,0.447 µM,–
O=C(c1cccc(Cc2cc(Cl)ccc2OCc2ccc(Cl)cc2F)n1)N1CCCC1,> 1 µM,> 1 µM,> 1 µM,< 6,15.8 µM,–
O=C(NS(=O)(=O)c1ccc(Cl)cc1)c1cccc(Cc2cc(Cl)ccc2OCc2ccc(Cl)cc2F)n1,0.107 µM,> 1 µM,> 1 µM,< 6,0.0407 µM,Drug metabolism [10]: Active; Drug metabolism [11]: Active; Cmax (Mus musculus [12]): 504 nM; Activity (Mus musculus [13]): 32 mmHg; AUC (Mus musculus [14]): 7.508 µM·h; Tmax (Mus musculus [15]): 2 h; Fu (Plasma): 0.004; Drug metabolism [16]: Active; Activity (Mus musculus [17]): 27 mmHg; Activity (Mus musculus [18]): inactive
NC(=O)c1cccc(Cc2cc(Cl)ccc2OCc2ccc(Cl)cc2F)n1,> 1 µM,> 1 µM,> 1 µM,< 6,2.63 µM,–
CC(C)CNC(=O)c1cccc(Cc2cc(Cl)ccc2OCc2ccc(Cl)cc2F)n1,0.214 µM,> 1 µM,> 1 µM,< 6,0.302 µM,Drug metabolism [19]: Active; Fu (Plasma): 0.01; Drug metabolism [20]: Active
O=C(NC1CCC1)c1cccc(Cc2cc(Cl)ccc2OCc2ccc(Cl)cc2F)n1,> 1 µM,> 1 µM,> 1 µM,< 6,0.912 µM,–
